≈ marks a conversion by molar mass, not a printed value.

One data set has as its system Vero. Description: Minimum inhibitory concentration against African swine fever virus, in vero monkey kidney cells. Type of data set: functional. Conditions: Chlorocebus sabaeus.
On to `C=C1C2(NCC)CCC(C2)C1(C)C` (stereo not drawn), for which the MIC50 is 100 µg/mL (≈ 558 µM).
In the case of `C=C1C2CCC(NCC)(C2)C1(C)C` (stereo not drawn), the MIC50 was determined as 30 µg/mL (≈ 167 µM).
Same read-out and setting: with `CCNC12CCC(C1)C(C)C2(C)C` (stereo not drawn) the figure was 25 µg/mL (≈ 138 µM); with `CCNC12CCC(C1)C(C)(C)C2C` (stereo not drawn), 30 µg/mL (≈ 165 µM).
On the same count and under the same terms, next, `CC1C2(N)CCC(C2)C1(C)C` (stereo not drawn): 30 µg/mL (≈ 196 µM).
The molecule `CC1C2CCC(N)(C2)C1(C)C` (stereo not drawn) yielded an MIC50 of 25 µg/mL (≈ 163 µM).

System in another data set: not listed separately
Description: Ratio of MIC50 to MTC50 against HSV-2. Type of data set: functional.
Details: not given
In the case of `C=C1C2(NCC)CCC(C2)C1(C)C` (stereo not drawn), the Selectivity index was 1.
Turning to `C=C1C2CCC(NCC)(C2)C1(C)C` (stereo not drawn), the Selectivity index stood at 4.
Still for that read-out and setting: next, `CCNC12CCC(C1)C(C)C2(C)C` (stereo not drawn): 12; `CCNC12CCC(C1)C(C)(C)C2C` (stereo not drawn): 4.
Still for that read-out and setting: with `CC1C2(N)CCC(C2)C1(C)C` (stereo not drawn) the figure was 6; with `CC1C2CCC(N)(C2)C1(C)C` (stereo not drawn), 8.

System in another data set: not listed separately
The data set can be described thus: […] against African Swine Fever Virus. Type of data set: functional.
Details: not given
As for `C=C1C2(NCC)CCC(C2)C1(C)C` (stereo not drawn), the Selectivity index came out at 3.
Still for that read-out and setting: with `C=C1C2CCC(NCC)(C2)C1(C)C` (stereo not drawn) the figure was 13; with `CCNC12CCC(C1)C(C)C2(C)C` (stereo not drawn), 12.
On the same count and under the same terms, with `CCNC12CCC(C1)C(C)(C)C2C` (stereo not drawn) the figure was 10; with `CC1C2(N)CCC(C2)C1(C)C` (stereo not drawn), 10.
On to `CC1C2CCC(N)(C2)C1(C)C` (stereo not drawn), for which the Selectivity index is listed as 8.

System in another data set: not listed separately
The data set can be described thus: Minimum toxic concentration against African swine fever virus, in vero monkey kidney cells. The data set is classed as ADME, cell-based. The conditions noted are these: chlorocebus sabaeus, read-out: MTC50.
Consider `C=C1C2(NCC)CCC(C2)C1(C)C` (stereo not drawn), for which the MCC is 300 µg/mL.
Take `C=C1C2CCC(NCC)(C2)C1(C)C` (stereo not drawn): the MCC is 400 µg/mL.
Consider `CCNC12CCC(C1)C(C)C2(C)C` (stereo not drawn), for which the MCC was found to be 300 µg/mL.
The same measure, in the same setting: next, `CCNC12CCC(C1)C(C)(C)C2C` (stereo not drawn): 300 µg/mL; `CC1C2(N)CCC(C2)C1(C)C` (stereo not drawn): 300 µg/mL.
On to `CC1C2CCC(N)(C2)C1(C)C` (stereo not drawn), for which the MCC worked out at 200 µg/mL.

The next data set concerns MDCK. Description: Minimum inhibitory concentration against influenza A virus, in MDCK cells from dog kidney. The data set is classed as functional. The conditions noted are these: Canis lupus familiaris. Summed up: (§1)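 MDCK dog kidney cells infected with influenza A. MIC50 is the lowest concentration giving a 50% drop in virus yield. MTC50 is the lowest concentration toxic to 50% of cells. Selectivity index is MTC50 divided by MIC50, in µg/mL terms. Amantadine hydrochloride served as the reference.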
The molecule `C=C1C2(NCC)CCC(C2)C1(C)C` (stereo not drawn) gave an MIC50 of 5 µg/mL (≈ 27.9 µM).
Still for that read-out and setting: with `C=C1C2CCC(NCC)(C2)C1(C)C` (stereo not drawn) the figure was 0.1 µg/mL (≈ 0.558 µM); with `CCNC12CCC(C1)C(C)C2(C)C` (stereo not drawn), less than 10 µg/mL.
The same measure, in the same setting: next, `CCNC12CCC(C1)C(C)(C)C2C` (stereo not drawn): 0.1 µg/mL (≈ 0.552 µM).
Regarding `Cl.NC12CC3CC(CC(C3)C1)C2` [AMANTADINE HYDROCHLORIDE], the MIC50 is 0.5 µg/mL.
On to `CC1C2CCC(N)(C2)C1(C)C` (stereo not drawn), for which the MIC50 is 5 µg/mL (≈ 32.6 µM).

System in another data set: not listed separately
The data set can be described thus: Minimum toxic concentration against influenza A virus, in MDCK cells from dog kidney. Type of data set: ADME, cell-based, Canis lupus familiaris. The conditions noted are these: read-out: MTC50. Summed up: as §1
Turning to `C=C1C2(NCC)CCC(C2)C1(C)C` (stereo not drawn), the MCC is 200 µg/mL.
Take `C=C1C2CCC(NCC)(C2)C1(C)C` (stereo not drawn): the MCC came to 100 µg/mL.
On the same count and under the same terms, with `CCNC12CCC(C1)C(C)C2(C)C` (stereo not drawn) the figure was 100 µg/mL.
On the same count and under the same terms, with `CCNC12CCC(C1)C(C)(C)C2C` (stereo not drawn) the figure was 100 µg/mL; with `Cl.NC12CC3CC(CC(C3)C1)C2` [AMANTADINE HYDROCHLORIDE], 300 µg/mL.
Turning to `CC1C2CCC(N)(C2)C1(C)C` (stereo not drawn), the MCC stood at 50 µg/mL.

System in the next data set: not listed separately
The data set can be described thus: Minimum toxic concentration against herpes simplex virus 2, in vero monkey kidney cells. The data set is classed as ADME, cell-based. Conditions: chlorocebus sabaeus, read-out: MTC50.
Consider `C=C1C2(NCC)CCC(C2)C1(C)C` (stereo not drawn), for which the MCC came to 300 µg/mL.
For the molecule `C=C1C2CCC(NCC)(C2)C1(C)C` (stereo not drawn), the MCC is 400 µg/mL.
As for `CCNC12CCC(C1)C(C)C2(C)C` (stereo not drawn), the MCC turned out to be 300 µg/mL.
Still for that read-out and setting: with `CCNC12CCC(C1)C(C)(C)C2C` (stereo not drawn) the figure was 300 µg/mL; with `CC1C2(N)CCC(C2)C1(C)C` (stereo not drawn), 300 µg/mL.
On to `CC1C2CCC(N)(C2)C1(C)C` (stereo not drawn), for which the MCC came out at 200 µg/mL.

The next data set deals with Vero. The data set can be described thus: Minimum inhibitory concentration against herpes simplex virus 2, in vero monkey kidney cells. Type of data set: functional. The conditions noted are these: Chlorocebus sabaeus.
Regarding `C=C1C2(NCC)CCC(C2)C1(C)C` (stereo not drawn), the MIC50 amounted to 300 µg/mL (≈ 1670 µM).
The molecule `C=C1C2CCC(NCC)(C2)C1(C)C` (stereo not drawn) displayed an MIC50 of 100 µg/mL (≈ 558 µM).
On the same count and under the same terms, with `CCNC12CCC(C1)C(C)C2(C)C` (stereo not drawn) the figure was 25 µg/mL (≈ 138 µM); with `CCNC12CCC(C1)C(C)(C)C2C` (stereo not drawn), 75 µg/mL (≈ 414 µM); with `CC1C2(N)CCC(C2)C1(C)C` (stereo not drawn), 50 µg/mL (≈ 326 µM).
`CC1C2CCC(N)(C2)C1(C)C` (stereo not drawn) yielded an MIC50 of 25 µg/mL (≈ 163 µM).

(Values after ChEMBL document CHEMBL1128182, “Synthesis of substituted 1-norbornylamines with antiviral activity” (J Med Chem, 1995).)
